Structures are written as SMILES. Values after ≈ are worked out from the molar mass of the structure shown.

Consider one compound from ChEMBL document CHEMBL1140185, “Conjugated chitosan as a novel platform for oral delivery of paclitaxel” (J Med Chem, 2008).

Data set [1] in a line: Drug uptake in tumor of iv dosed C57BL/6 mouse bearing mouse B16F10 cells after 30 mins. Type of data set: ADME, organism-based, C57BL6, Neoplasm, B16-F10. The conditions noted are these: in vivo, 0.5 h.
The subject of data set [2] is NCI-H358. Put plainly: Anticancer activity against human NCI-H358 cells by MTT assay. Type of data set: functional, cell-based.
A short description of data set [3]: Half life in ICR mouse at 10 mg/kg, iv. Type of data set: ADME, organism-based. More on the design: dose 10 mg/kg, route intravenous. The conditions noted are these: in vivo. In outline: (§1)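 ICR mice (25-30 g). IV arm: 10 mg/kg PTX in cremophor EL/ethanol via tail vein. Oral arm: 5 or 10 mg PTX-equivalent/kg conjugate in 10% DMSO by gavage after a 12 h fast. Retro-orbital blood taken into sodium citrate and spun 800g for 20 min. Plasma extracted with ethyl acetate; free PTX measured by HPLC. Oral bioavailability is relative to 10 mg/kg IV. n = 5.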

For data set [4], the system named is Mus musculus. Put plainly: Bioavailability in ICR mouse at 10 mg/kg, iv. The conditions noted are these: in vivo. The format is ADME, organism-based. In a few lines:
as §1

In another data set the test system is MDA-MB-231. In words: Anticancer activity against human MDA-MB-231 cells by MTT assay. A general note: Formazan colour is commonly taken as a measure of viable cells.
Data set [5] relates to Mus musculus. Put plainly: Toxicity in human NCI-H358 cells xenografted NCR nu/nu mouse assessed as decrease in body weight at 10 mg/kg, iv. Type of data set: organism-based. Details: dose 10 mg/kg, route intravenous. The conditions noted are these: in vivo. In a few lines: (§2)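 Female athymic NCR nu/nu mice (20-25 g), inoculated sc with about 6 × 10^6 NCI-H358 cells. Dosing began at tumors ≥150 mm3: 10 mg/kg/day formulated PTX iv, or conjugate po, every other day for six doses. Saline and LMWC controls. Caliper volumes taken as (1/2)(L × W2), and body weight tracked. n = 8-12; Student's t-test.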
On the technique in general: In xenograft studies the graft and the host belong to different species.

Another data set concerns SK-OV-3. Put plainly: Anticancer activity against human SKOV3 cells by MTT assay. The format is functional, cell-based.
Data set [6] in a line: AUC (0 to 48 hrs) in ICR mouse at 10 mg/kg, iv. Type of data set: ADME, organism-based. Details: time < 48 hr, dose 10 mg/kg, route intravenous. The conditions noted are these: plasma. In outline: as §1
Data set [7] relates to NCI-H358. In words: Antitumor activity against human NCI-H358 cells xenografted NCR nu/nu mouse assessed as suppression of tumor growth at 10 mg/kg, iv. Type of data set: functional. In a few lines:
as §2

Data set [8] in a line: Oral bioavailability in cyclosporine A pretreated ICR mouse. Type of data set: ADME, organism-based. The conditions noted are these: in vivo, in the assay text read “in ICR mouse” for “in cyclosporine A pretreated ICR mouse”. In outline: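 ICR mice (25-30 g) fasted 12 h, then gavaged with PTX or conjugate (PTX-equivalent). The oral solution included 15 mg/kg cyclosporine A where given. Retro-orbital blood spun at 3000g for 20 min; plasma PTX measured by HPLC. n = 4-5.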

In general, IC50 refers to the concentration that inhibits the measured activity by half. Low values mean greater potency, high ones weaker potency. What is called half-life is the time in which the quantity being followed falls by half. The term AUC(0-t) denotes exposure summed from dosing to a finite time, without extrapolation to infinity. The low end stands for low exposure, the high end for high exposure. The term bioavailability denotes the share of a dose that reaches the circulation, judged against a reference dose that is usually intravenous. In data set [1], `CC(=O)O[C@H]1C(=O)[C@@]2(C)[C@H]([C@H](OC(=O)c3ccccc3)[C@]3(O)C[C@H](OC(=O)[C@H](O)[C@@H](NC(=O)c4ccccc4)c4ccccc4)C(C)=C1C3(C)C)[C@]1(OC(C)=O)CO[C@@H]1C[C@@H]2O` [PACLITAXEL] displayed a Drug uptake of 0.5%. In addition, the IC50 amounted to 3.8 µg/mL (≈ 4.45 µM) with NCI-H358 [2], 3.9 µg/mL (≈ 4.57 µM) with MDA-MB-231 and 4 µg/mL (≈ 4.68 µM) in the data set on SK-OV-3. In data set [3], this compound gave a half-life of 33.6 min. In addition, in the data set on Mus musculus [4], the F is on record as 100%. Moreover, the Activity result with Mus musculus [5] is recorded as “Toxic”; in the data set on NCI-H358 [7], 80%. Also, in data set [6], the area under the curve AUC(0-t) at 48 h came out at 35300 ng·h/mL. Also, the bioavailability in [8] came out at 0.23%.
